In ChEMBL document CHEMBL1135527, “Synthesis and evaluation of 2'-substituted 4-(4'-carboxy- or 4'-carboxymethylbenzylidene)-N-acylpiperidines: highly potent and in vivo active steroid 5alpha-reductase type 2 inhibitors” (J Med Chem, 2002) one finds Weight, IC50 and inhibition in vivo data, which are given here for 4 molecules.

Experiment [1] concerns Rattus norvegicus. Briefly: In vivo ventral prostate weights in juvenile castrated rats treated with testosterone propionate (1 mg/kg). It is filed as functional, Prostate gland. In a few lines: (§1)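 Male rats castrated at 21 days old by scrotal incision under ether anaesthesia; eight groups of eight. One week later, testosterone propionate 1 mg/kg and test agent or vehicle in oil given once daily for 4 days. Testosterone and test agent were given by separate sc injections, or the test agent was given orally. Test doses 11.3–12.2 mg/kg, 10 times equimolar to finasteride 1 mg/kg.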

Experiment [2] has as its target T1, 3-oxo-5-alpha-steroid 4-dehydrogenase 2 (Rattus norvegicus, UniProt P31214).
T1 sequence (P31214 whole entry): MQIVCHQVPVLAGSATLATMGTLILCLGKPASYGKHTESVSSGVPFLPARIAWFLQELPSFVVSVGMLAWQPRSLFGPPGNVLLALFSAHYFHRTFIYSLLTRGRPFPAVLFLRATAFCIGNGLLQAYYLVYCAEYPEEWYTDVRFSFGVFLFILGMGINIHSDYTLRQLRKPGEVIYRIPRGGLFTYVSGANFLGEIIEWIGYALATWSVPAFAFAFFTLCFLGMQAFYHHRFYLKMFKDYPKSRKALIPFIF
Nature of the experiment: Inhibition of Steroid 5-alpha-reductase type 2 of rat ventral prostate (RVP). It is filed as tissue-based, Prostate gland. In a few lines: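 Type 2 source: rat ventral prostate homogenized in citrate buffer pH 5.5, 105000g pellet. About 250 μg protein incubated 30 min at 37 °C in 40 mM citrate pH 5.5 with 200 μM NADPH, 0.21 μM [1,2-³H]testosterone and 2% DMSO. NaOH stop, ether extraction, radio-HPLC of T/DHT. Result given as % inhibition at 10 μM or IC50, run in duplicate.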

The target of experiment [3] is T2, 3-oxo-5-alpha-steroid 4-dehydrogenase 1 (Homo sapiens, UniProt P18405).
T2 sequence (P18405 whole entry): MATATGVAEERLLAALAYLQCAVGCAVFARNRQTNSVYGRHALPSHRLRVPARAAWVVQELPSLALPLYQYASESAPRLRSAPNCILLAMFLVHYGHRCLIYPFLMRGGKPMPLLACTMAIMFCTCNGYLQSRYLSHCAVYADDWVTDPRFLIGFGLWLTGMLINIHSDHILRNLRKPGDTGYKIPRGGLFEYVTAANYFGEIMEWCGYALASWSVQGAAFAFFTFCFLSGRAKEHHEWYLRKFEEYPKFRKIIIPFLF
Briefly: In vitro inhibitory activity against Steroid 5-alpha-reductase type I of human DU 145 prostatic tumor cell line. In a few lines: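 Intact human prostatic carcinoma DU145 cells (type 1 enzyme source), seeded at 180 000 cells/well and left to adhere overnight, incubated 6 h at 37 °C in 5% CO2 with compound in DMSO in complete medium; substrate tritiated androstenedione 5 nM. Medium extracted with diethyl ether, steroids separated by radio-HPLC. Screened at 10 μM, duplicate; product formed as % of uninhibited control.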

Experiment [4] deals with T3, 3-oxo-5-alpha-steroid 4-dehydrogenase 1 (Rattus norvegicus, UniProt P24008).
T3 sequence (P24008 whole entry): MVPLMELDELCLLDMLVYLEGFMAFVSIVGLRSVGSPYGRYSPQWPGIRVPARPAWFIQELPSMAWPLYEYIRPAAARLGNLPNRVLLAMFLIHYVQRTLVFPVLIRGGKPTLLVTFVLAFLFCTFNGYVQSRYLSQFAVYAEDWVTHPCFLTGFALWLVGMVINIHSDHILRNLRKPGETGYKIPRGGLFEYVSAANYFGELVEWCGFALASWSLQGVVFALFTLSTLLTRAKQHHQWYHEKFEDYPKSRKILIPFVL
Briefly: Inhibition of Steroid 5-alpha-reductase type I from rat ventral prostate (RVP). The experiment is classed as tissue-based, Prostate gland. In a few lines: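 Rat ventral prostate 105000g pellet made in 20 mM phosphate pH 6.6 with […] and 1 mM DTT at 0–4 °C. About 250 μg protein incubated 30 min at 37 °C in 40 mM phosphate pH 6.6 with 200 μM NADPH, 0.21 μM [1,2-³H]testosterone and 2% DMSO. Ether extraction, radio-HPLC of T and DHT. % inhibition at 10 μM or IC50; duplicates.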

The target in experiment [5] is T4, 3-oxo-5-alpha-steroid 4-dehydrogenase 2 (Homo sapiens, UniProt P31213).
T4 sequence (P31213 whole entry): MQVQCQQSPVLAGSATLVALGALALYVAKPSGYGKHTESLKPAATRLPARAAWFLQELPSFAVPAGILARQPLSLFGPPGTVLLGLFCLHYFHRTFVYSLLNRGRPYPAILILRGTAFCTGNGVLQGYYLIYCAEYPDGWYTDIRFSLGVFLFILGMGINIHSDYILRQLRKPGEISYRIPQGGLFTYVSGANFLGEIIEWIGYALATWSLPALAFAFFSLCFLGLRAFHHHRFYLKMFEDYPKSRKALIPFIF
Nature of the experiment: Inhibition of Steroid 5-alpha-reductase type 2 from human benign prostatic hyperplasia (BPH) tissue. In a few lines: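 Human BPH prostate 105000g pellet (nuclei, mitochondria, microsomes) prepared in citrate buffer pH 5.5. Incubation of about 125 μg protein for 30 min at 37 °C in 40 mM citrate pH 5.5 with 100 μM NADPH, 0.21 μM [1,2-³H]testosterone and 2% DMSO. Reaction stopped with NaOH, steroids extracted with ether, T/DHT separated by radio-HPLC. Single 10 μM test or IC50; duplicates.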

In experiment [6] the test system is Rattus norvegicus. Nature of the experiment: Mean percentage of inhibition of the T-induced hypertrophic response was calculated according to the equation %inhibition = 100 x (Ct-D)/(Ct-Cc) at a dose 11.3 mg/kg by oral administration. The experiment is classed as functional. In a few lines: as §1
In experiment [7] the test system is Rattus norvegicus. Briefly: Mean percentage of inhibition of the T-induced hypertrophic response was calculated according to the equation %inhibition = 100 x (Ct-D)/(Ct-Cc) at a dose 11.3 mg/kg by subcutaneous administration. It is filed as functional. The following applies: sc. A digest of the protocol: as §1
In experiment [8] the test system is Rattus norvegicus. Nature of the experiment: In vivo ventral prostate weights in juvenile castrated rats treated with testosterone propionate (11.3 mg/kg) compound, by oral administration. It is filed as functional, Prostate gland. A digest of the protocol:
as §1

Experiment [9] has as its system Rattus norvegicus. Briefly: In vivo ventral prostate weights in juvenile castrated rats treated with testosterone propionate (11.3 mg/kg) compound, by subcutaneous administration. It is filed as functional, Prostate gland. A digest of the protocol: as §1
The test system of experiment [10] is Rattus norvegicus. Nature of the experiment: Mean percentage of inhibition of the T-induced hypertrophic response was calculated according to the equation %inhibition = 100 x (Ct-D)/(Ct-Cc) at a dose 12.2 mg/kg by subcutaneous administration. The experiment is classed as functional. The following applies: sc. In a few lines: as §1

With `CCC(=O)O[C@H]1CC[C@H]2[C@@H]3CCC4=CC(=O)CC[C@]4(C)[C@H]3CC[C@]12C` [TESTOSTERONE PROPIONATE], the Weight in the experiment on Rattus norvegicus [1] was 41.6 (mg of prostate) (100g of body weight)-1.

As to `CC(C)(C)NC(=O)[C@H]1CC[C@H]2[C@@H]3CC[C@H]4NC(=O)C=C[C@]4(C)[C@H]3CC[C@]12C` [FINASTERIDE], the IC50 in experiment [2] was determined as 0.011 µM; in [3] it was 0.041 µM; in [4], 0.01 µM; in experiment [5] it was 0.005 µM.

As for `CCC(=O)O[C@H]1CC[C@H]2[C@@H]3CCC4=CC(=O)CC[C@]4(C)[C@H]3CC[C@]12C.O=C(O)c1ccc(C=C2CCN(C(=O)C(C3CCCCC3)C3CCCCC3)CC2)cc1`, the inhibition in vivo at 11.3 mg/kg in the experiment on Rattus norvegicus [6] is 36%; with Rattus norvegicus [7], 49%. Moreover, the Weight with Rattus norvegicus [8] is 31.6 (mg of prostate) (100g of body weight)-1; in the experiment with Rattus norvegicus [9], 27.9 (mg of prostate) (100g of body weight)-1.

`CCC(=O)O[C@H]1CC[C@H]2[C@@H]3CCC4=CC(=O)CC[C@]4(C)[C@H]3CC[C@]12C.O=C(O)Cc1ccc(C=C2CCN(C(=O)C(C3CCCCC3)C3CCCCC3)CC2)c(F)c1`: in the experiment on Rattus norvegicus [10], the inhibition in vivo at 12.2 mg/kg is 55%. The Weight in the experiment on Rattus norvegicus [9] is on record as 26.4 (mg of prostate) (100g of body weight)-1.

A word on the IC50: it is the concentration that gives 50% inhibition. Lower therefore signals higher potency. As usually defined, the inhibition in vivo is how much of the control response was suppressed.
